One may read the Kd as the equilibrium constant for the complex coming apart. Read a low Kd as a tighter complex. One may read the IC50 as the point on the concentration scale where inhibition reaches its midpoint. The clearance is the volume of plasma or blood freed of the substance per unit of time. Read a high clearance as efficient removal.

The target of data set [1] is T1, Aurora kinase B (Homo sapiens, UniProt Q96GD4). The data set can be described thus: Binding affinity to Aurora kinase B catalytic domain by competition binding assay.
Data set [2] deals with T1, Aurora kinase B. The data set can be described thus: Inhibition of Aurora kinase B-mediated histone H3 Ser10 phosphorylation in human HCT116 cells after 2 hrs by sandwich ELISA. The data set is classed as cell-based, HCT-116. Put shortly: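 HCT-116 cells seeded 4 × 10⁴/well, 4-6 h at 37 °C, then arrested overnight (16-18 h) with nocodazole at 66 ng/mL final. Treated 2 h with nine-point 3-fold dilutions in DMSO; lysed with phosphatase inhibitor, phospho-H3 (Ser10) sandwich ELISA read at 450 nm. IC50 = 50% inhibition of phosphorylation; duplicate runs averaged.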
For orientation: In an ELISA, binding on a coated surface is turned into a signal by an enzyme label.

In a further data set the target is T2, Aurora kinase A (Homo sapiens, UniProt O14965).
T2 sequence (O14965 whole entry): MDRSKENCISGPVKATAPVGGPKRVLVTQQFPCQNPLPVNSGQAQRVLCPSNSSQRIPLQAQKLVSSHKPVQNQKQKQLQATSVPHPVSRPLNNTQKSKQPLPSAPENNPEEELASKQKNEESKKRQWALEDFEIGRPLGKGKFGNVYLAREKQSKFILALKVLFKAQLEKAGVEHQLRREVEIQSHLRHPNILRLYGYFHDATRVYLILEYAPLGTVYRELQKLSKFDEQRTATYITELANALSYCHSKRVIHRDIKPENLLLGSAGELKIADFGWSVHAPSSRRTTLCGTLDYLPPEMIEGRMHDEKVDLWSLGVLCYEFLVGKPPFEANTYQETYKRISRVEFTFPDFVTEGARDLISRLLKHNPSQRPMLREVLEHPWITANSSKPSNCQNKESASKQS
The data set can be described thus: Binding affinity to Aurora kinase A catalytic domain by competition binding assay.

The test system of another data set is HCT-116. The data set can be described thus: Antiproliferative activity against human HCT116 cells after 72 hrs by BrdU-based ELISA. The data set is classed as functional, cell-based. As to conditions: HCT-116, 72 h. Put shortly:
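HCT-116 cells in McCoy's 5A with 10% FBS and pen/strep, seeded 800 cells/well, left overnight at 37 °C, 5% CO2. Nine-point 3-fold serial dilutions in DMSO added for 72 h; BrdU colorimetric ELISA read at 450 and 690 nm. IC50 is the concentration halving proliferation; duplicate runs averaged.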

Data set [3] is described as follows: Clearance in Sprague-Dawley rat at 1 mg/kg, iv administered using PEG400/water as vehicle. Type of data set: ADME, organism-based. Also noted: dose 1 mg/kg, route intravenous. As to conditions: in vivo. Put shortly: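 SD rats fasted overnight, given 1 mg/kg iv in PEG400/water (3:1, v/v); three per arm. Blood into K3 EDTA at 5, 15, 30 min, 1, 2, 4, 6, 24 h, spun at 4 °C; plasma extracted with six volumes acetonitrile plus internal standard and quantified by LC-MS/MS (C8 column, formic acid/ACN gradient).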

T1 sequence (Q96GD4 whole entry, the tested form may be a part): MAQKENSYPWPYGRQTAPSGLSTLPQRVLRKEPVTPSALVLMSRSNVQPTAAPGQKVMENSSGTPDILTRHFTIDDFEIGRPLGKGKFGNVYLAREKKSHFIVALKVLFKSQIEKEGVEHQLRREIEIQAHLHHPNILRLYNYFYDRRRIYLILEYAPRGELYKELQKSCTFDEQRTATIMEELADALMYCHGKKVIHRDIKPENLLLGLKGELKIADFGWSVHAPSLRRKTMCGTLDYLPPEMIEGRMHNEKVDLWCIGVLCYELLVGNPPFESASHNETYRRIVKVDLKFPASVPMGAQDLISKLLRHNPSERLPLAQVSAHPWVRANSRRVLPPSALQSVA

On to `Cc1cc(Nc2nc(Sc3ccc(NC(=O)CN4CC[C@@H](C(=O)N5CCC(O)CC5)C4)cc3)nn3cccc23)n[nH]1`, for which the Kd came out at 0.0037 µM at Aurora kinase B [1] and 0.004 µM on Aurora kinase A. Moreover, the IC50 against Aurora kinase B [2] was found to be 0.293 µM; in the data set on HCT-116 it was 0.105 µM.
Regarding `Cc1cc(Nc2nc(Sc3ccc(NC(=O)CN4CC[C@@H](SC(C)(C)C)C4)cc3)nn3cccc23)n[nH]1`, the Kd on Aurora kinase B [1] came to 0.0142 µM; at Aurora kinase A, 0.0252 µM. Also, the IC50 was 0.0945 µM at Aurora kinase B [2] and 0.0193 µM with HCT-116.
In the same order, the values of `Cc1cc(Nc2nc(Sc3ccc(NC(=O)CN4CC[C@@H](OCCN5CCN(C)CC5)C4)cc3)nn3cccc23)n[nH]1` are 0.0029 µM, 0.0125 µM, 0.169 µM and 0.0298 µM.
For the compound `COCCO[C@@H]1CCN(CC(=O)Nc2ccc(Sc3nc(Nc4cc(C)[nH]n4)c4cccn4n3)cc2)C1`, the Kd is 0.0031 µM at Aurora kinase B [1] and 0.0115 µM on Aurora kinase A. Also, the values for the IC50 at Aurora kinase B [2] and with HCT-116 were 0.0062 µM and 0.0031 µM, respectively. Besides, the clearance in data set [3] was determined as 62 mL/min/kg.
For the compound `Cc1cc(Nc2nc(Sc3ccc(NC(=O)CN4CC[C@H](O)C4)cc3)nn3cccc23)n[nH]1`, the Kd at Aurora kinase B [1] is 0.0148 µM; on Aurora kinase A it was 0.039 µM. Also, the IC50 against Aurora kinase B [2] is 0.42 µM; in the data set with HCT-116, 0.227 µM.
Turning to `Cc1cc(Nc2nc(Sc3ccc(NC(=O)CN4CC[C@@H](C(=O)N5CCOCC5)C4)cc3)nn3cccc23)n[nH]1`, the Kd on Aurora kinase B [1] turned out to be 0.0026 µM; on Aurora kinase A, 0.004 µM. Besides, the half-maximal inhibitory concentration (IC50) is 0.0146 µM against Aurora kinase B [2] and 0.0039 µM with HCT-116.

The values above are taken from ChEMBL document CHEMBL2163334, “Discovery of highly potent and selective pan-Aurora kinase inhibitors with enhanced in vivo antitumor therapeutic index” (J Med Chem, 2012).
